This is an account of results in publication PMC5312682 (Journal of neurochemistry, 2017).

The target in data set [1] is CNS-relevant targets, including opioid, adrenergic, nACR, mAChR, and NMDA receptors, neurotransmitter transporters and ion channels. The data set is described as follows: Off-target binding, CNS-relevant targets. The conditions noted are these: read-out: off-target affinity Ki; most CNS-relevant targets; Supplemental table 2.
The test system of data set [2] is human SK-N-SH neuroblastoma cells. Description: Intracellular calcium assay. The class given is cell-based. The conditions noted are these: for calcium response: compound alone. A general note: Calcium flux is commonly read through the fluorescence of an indicator in the cells.
Data set [3] relates to transgenic SC_APP C. elegans. Description: C. elegans neurotoxicity assay. It counts as in vivo.
Data set [4] can be described thus: PK study in mice. The class given is in vivo, C57Bl/6J mice. Conditions: mouse; for bioavailability: AUC(0-3h) vs intravenous.
Data set [5] has as its system Thy1-hAPP^Lond/Swe+ mice and WT littermates. The data set is described as follows: Sociability / social discrimination test. It counts as in vivo, mouse. The conditions noted are these: for sociability test: preference mouse cup vs empty cup: 10 mg/kg/d SC, after 35 days of dosing. The essentials:
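APPLond/Swe+ and WT littermates dosed SC daily in late afternoon; on test days, dosing followed testing. Chronic study: 10 mg/kg for 64 days from 4.5 months; sociability measured as exploration of a cup holding a C57Bl/6 mouse vs an empty cup. Dose-response study: 3, 10 or 30 mg/kg from 6.7 months; social discrimination of novel vs familiar mouse after 30 days of dosing, by t-test.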

For data set [6] the test system is unchanged. The data set is described as follows: Y-maze test. The class given is in vivo, mouse. An outline of the steps:
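Y-maze spontaneous alternation and total arm entries in APPLond/Swe+ and WT littermates dosed SC daily, tested during the active cycle in balanced morning and afternoon sessions. Chronic study: 10 mg/kg, tested after 50 days of dosing. Dose-response study: 3, 10 or 30 mg/kg for 60 days. Alternation was compared with a 50% theoretical mean by one-sample t-test; mean ±SEM.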

Data set [7] has the same test system. The data set is described as follows: Morris Water Maze. It counts as in vivo, mouse. The essentials:
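Dose-response cohort: APPLond/Swe+ and WT littermates aged 6.7 months, given 3, 10 or 30 mg/kg SC daily for 60 days (n=4–5 per group). MWM started after 35 days of dosing, with hidden-platform learning followed by reversal-learning hidden-platform trials. Mice floating extensively or unable to swim were excluded. Analysis used repeated-measures ANOVA with Dunnett's or one-way ANOVA with Fisher's LSD; mean ±SEM.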

The test system is the same in data set [8]. It counts as in vivo, mouse. An outline of the steps:
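APPLond/Swe+ and WT littermates, single-housed on a reverse light cycle, balanced for body weight and pre-dose locomotor activity. Dosing was 10 mg/kg SC once daily in late afternoon for 64 days, started at 4.5 months of age. Activity chamber was run first in the behavioural battery, during the active cycle. After behavioural testing, blood and organs were collected at sacrifice for blood chemistry and histopathology.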

For data set [9], the system named is Aβ. The data set is described as follows: Aβ pathology. It counts as in vivo, mouse. The conditions noted are these: APP^Lond/Swe+ mice, 10 mg/kg/d chronic. The essentials: (§1)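 After behavioural testing at the end of chronic daily SC dosing, APPLond/Swe+ and WT mice were perfused with PBS and brains collected. Brains were bisected sagittally: one half was frozen at −80°C, and the other was fixed overnight in 4% formalin, then kept at 4°C in 30% sucrose until processing.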

Data set [10] deals with synaptophysin, iba1. The data set is described as follows: Synaptophysin and iba1 immunohistochemistry in brain. The class given is in vivo, mouse. The essentials: as §1
Data set [11] has as its system IL1β. The data set is described as follows: qRT-PCR of inflammatory markers in cortical tissue. It counts as in vivo, mouse. Conditions: APP^Lond/Swe+ mice, dose-response cohort. On the technique in general: Real-time PCR tracks product formation cycle by cycle.
The target in data set [12] is Sig2R. Conditions: read-out: Ki Sig2R; ref Sahn et al. 2016; cited from earlier work.
The test system of data set [13] is microglia. Conditions: induced by fragments of amyloid beta; ref Behensky et al. 2013; cited from earlier work.
Data set [14] deals with neural progenitor cells derived from adult rat brain. Conditions: ref Liu et al. 2009; cited from earlier work.

As a reminder, the Ki is a dissociation constant, usually derived from enzyme kinetics or from competition with a known ligand. What is called bioavailability is dose-corrected exposure relative to a reference, in per cent. Low values mean poor availability, high ones good availability. With `CN1CCN(c2ccc3c(c2)[C@H]2C[C@@H]3CCN2C(=O)OCc2ccccc2)CC1` [SAS-0132], the Ki in [1] was 0.5 to 10 µM; in data set [12], 90 nM. Moreover, in [2] (100 µM), the “effects on intracellular Ca2+ compared with DKR-1051” value is “weaker than the effects of DKR-1051”. Further, the “effect on calcium response induced by DKR-1051 (100 µM)” value in data set [2] (SAS-0132 applied before DKR-1051, lower concentrations (0.1-30 µM)) was “significantly attenuated the DKR-0151-induced calcium response”. In addition, the calcium response result in data set [2] (100 µM) is reported as “significant increases in intracellular Ca^2+”; in data set [2] (concentrations up to 30 µM), “fails to produce a significant calcium response”. Further, in data set [3] (200 µM, 5-day treatment, day 5 of adulthood, SC_APP worms, p < 0.01), the “neurodegeneration of VC4 and VC5 neurons vs vehicle” value is given as “decreased neurodegeneration”. Moreover, the “neuroprotection in animals with vem-1 (PGRMC1) knocked-down by RNAi” value in data set [3] (200 µM, SC_APP worms, vem-1 RNAi co-treatment) is “provided no further neuroprotection”. Further, the “functional classification at Sig2R/PGRMC1” value in data set [3] (from C. elegans data compared with vem-1 null mutations) is listed as “Sig2R/PGRMC1 antagonists”. In addition, the plasma levels result in data set [4] (10 mg/kg IV, SC and PO, up to 3 h post-administration) is recorded as “Detectable levels”. Also, the bioavailability is listed as 7% in [4] (10 mg/kg oral) and 45% in data set [4] (10 mg/kg subcutaneous). In [4] (10 mg/kg subcutaneous, 3 h post-administration), this compound registered a brain concentration of 3.8 µM. Moreover, the “concentration in brain homogenates” value in data set [4] (24 h after single 10 mg/kg subcutaneous injection) is given as 1.6 ng/g. Moreover, the “sociability test: preference mouse cup vs empty cup” value in [5] (APP^Lond/Swe+ mice, p < 0.05) is recorded as “showed a distinct preference for the cup containing a mouse over the empty cup”; in [5] (WT mice) it was “not significantly altered”. The sociability result in [5] (dose-response study, 30 mg/kg) is on record as “did not impair sociability”. The “social discrimination: novel vs familiar mouse” value in [5] (dose-response study, APP^Lond/Swe+ mice, 3 mg/kg) was “showed a significant preference for a novel mouse over a familiar one”. For the same compound, the “Y-maze total arm entries” value in data set [6] (WT and APP^Lond/Swe+ mice, 10 mg/kg/d, chronic daily dosing study) is reported as “not different among the four groups”; in data set [6] (dose-response study, all groups), “not different among groups”. Moreover, the Y-maze spontaneous alternation result in [6] (dose-response study, WT and APP^Lond/Swe+ mice, 30 mg/kg) is listed as “showed impaired spontaneous alternation behavior”; in [6] (dose-response study, WT mice, 30 mg/kg), “showed impaired alternation behavior”; in data set [6] (dose-response study, WT mice, 3 and 10 mg/kg), “did not affect their performance”. Moreover, the “MWM hidden platform learning phase” value in data set [7] (APP^Lond/Swe+ mice) is recorded as “had no effect on the cognitive functions”. Also, the “MWM reversal learning trials” value in data set [7] (APP^Lond/Swe+ mice) was “no significant effects of SAS-0132 treatment”. Besides, the “MWM reversal learning probe trial: target quadrant preference” value in data set [7] (APP^Lond/Swe+ mice, 10 mg/kg) was “showed target quadrant preference”; in data set [7] (WT mice, 10 and 30 mg/kg), “demonstrated recall and showed target quadrant preference”. Moreover, the “MWM reversal learning: escape latency vs vehicle” value in data set [7] (APP^Lond/Swe+ mice, 3 and 10 mg/kg) is recorded as “non-significant decreased escape latency”. The “MWM probe trial: target quadrant preference” value in data set [7] (WT mice, 3 mg/kg) is “showed a clear preference for the target quadrant”. For the same compound, the “MWM reversal probe trial: target quadrant preference” value in data set [7] (WT mice, 3 mg/kg) is “all WT groups showed target quadrant preference with the exception of the 3 mg/kg dose group”. In addition, in [7] (WT mice, 3 and 30 mg/kg, started after 35 days of dosing), the “MWM hidden platform learning: escape latency” value is listed as “found the escape platform faster than the vehicle-treated WT mice”. In addition, the “MWM reversal learning day 2: escape latency” value in data set [7] (WT mice, 10 and 30 mg/kg) was “found the escape platform faster than WT mice treated with vehicle”. Also, the “blood chemistry and histopathology” value in data set [8] (WT mice, 10 mg/kg/d for 64 days, Supplemental tables 3-4) is on record as “no signs of SAS- 0132 induced toxicity”. In addition, in [8] (after 24 days of treatment), the “locomotor activity in activity chamber vs vehicle” value was “not significantly different”. For the same compound, the “general health of treated animals” value in data set [8] (both chronic daily dosing studies, 3-30 mg/kg/d, 60-64 days) was “remained healthy and exhibited no detectable abnormalities”. In addition, the “intracellular Aβ immunoreactivity (cortex, hippocampus, amygdala)” value in data set [9] was “does not affect levels of intracellular Aβ”. In data set [9], the “soluble and insoluble Aβ40 and Aβ42 (ELISA) vs vehicle” value is given as “no significant difference”. Besides, the “synaptophysin immunoreactivity, CA3 (synapse loss)” value in [10] (APP^Lond/Swe+ mice, 10 mg/kg/d chronic) is “did not alter the extent of synapse loss”. For the same compound, in data set [10] (WT or APP^Lond/Swe+ mice, chronic daily dosing study), the iba1 immunoreactivity entry is listed as “no drug-related effects”. In addition, in [11], the “IL1β mRNA expression” value is on record as “decreased the expression of the inflammatory cytokine IL1β”.
Turning to `CCOc1ccc2nc(SCCN3CCOCC3)[nH]c2c1` [afobazole], the “neurotoxic microglia stimulation and apoptosis” value in data set [13] was “reduces neurotoxic microglia stimulation and apoptosis”.
`CC(=O)[C@H]1CC[C@H]2[C@@H]3CCC4=CC(=O)CC[C@]4(C)[C@H]3CC[C@]12C` [progesterone]: the “neurogenic and neuroprotective effects” value in data set [14] was “exerts neurogenic and neuroprotective effects”.
